Reference: ChEMBL document CHEMBL4041464, “New potent biaryl sulfate-based hepatitis C virus inhibitors” (Eur J Med Chem, 2017)
pEC50: −log10 of the molar value. Values belong to the compound of their own block, whether it stands above or below them.

Key:
[1] = Inhibition of HCV genotype 1b NK5.1 NS5A in infected human Huh 7.5.1 cells assessed as reduction in viral RNA replication incubated for 3 days by luciferase reporter gene assay; set-up: species or system Hepatitis C virus subtype 1b; details: Hepatitis C virus, NK5.1, Huh-7.5.1, 72 h
Procedure, shortened: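 Genotype 1b replicon cells (Huh 7.5.1 carrying NK5.1-Gluc) were cultured 16 h, then given serially diluted compounds for 3 days. Culture media were collected and luciferase activity measured and normalised to mock-treated cells to derive EC50. Cells were maintained in DMEM with 10% heat-inactivated FBS and antibiotics at 37°C, 6.0% CO₂.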

[2] = test system: Huh7.5.1; test: Cytotoxicity against human Huh7.5.1 cells at 20 uM; format: cell-based
[3] = Inhibition of HCV genotype 2a JFH5a replicon NS5A in infected human Huh 7.5.1 cells assessed as reduction in viral RNA replication incubated for 3 days by luciferase reporter gene assay; set-up: species or system Hepatitis C virus subtype 2a; details: Hepatitis C virus, Huh-7.5.1, 72 h
Procedure, shortened: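 Huh 7.5.1 cells were infected with JFH5a-Rluc-ad34 (a JFH1 genotype 2a derivative with adaptive E2/p7 mutations, Renilla luciferase reporter) cell-culture virus for 3 h. They were then cultured in serially diluted compounds for 3 days. Cells were harvested and Renilla luciferase activity measured, normalised to mock-treated cells, to give EC50.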

[4] = test system: Salmonella typhimurium; test: Mutagenicity in Salmonella typhimurium TA98 assessed as revertant colonies/plate in presence of liver S9 fraction at 5000 ug/plate by Ames test (reference value: 1); format: toxicity; details: salmonella enterica subsp. enterica serovar typhimurium
[5] = test system: Salmonella typhimurium; test: Mutagenicity in Salmonella typhimurium TA100 assessed as revertant colonies/plate in absence of liver S9 fraction at 5000 ug/plate by Ames test (reference value: 7 +/- 2 ); format: toxicity; details: salmonella enterica subsp. enterica serovar typhimurium
[6] = test system: Salmonella typhimurium; test: Mutagenicity in Salmonella typhimurium TA98 assessed as revertant colonies/plate in absence of liver S9 fraction at 5000 ug/plate by Ames test (reference value: 1); format: toxicity; details: salmonella enterica subsp. enterica serovar typhimurium
[7] = test system: Salmonella typhimurium; test: Mutagenicity in Salmonella typhimurium TA100 assessed as revertant colonies/plate in presence of liver S9 fraction at 5000 ug/plate by Ames test (reference value: 5 +/- 2 ); format: toxicity; details: salmonella enterica subsp. enterica serovar typhimurium
[8] = biological target: hERG (KCNH2) (Homo sapiens, UniProt Q12809); test: Inhibition of human ERG at 10 uM by fluorescence polarization assay
[9] = Metabolic stability in human plasma assessed as compound remaining at 100 uM after 4 hrs incubation by LC-MS/MS analysis; format: ADME, cell-free; details: read-out: Stability
Procedure, shortened: (§1)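 Test compound (100 µM stock) was added to plasma pre-warmed 5 min at 37°C, mixed by vortex and incubated at 37°C. Samples were taken at 0, 15, 30, 60 and […] and quenched with 2 volumes acetonitrile. After centrifugation at 10,000 rpm for 10 min, the supernatant was analysed by LC-MS/MS. Results are given as % remaining after 4 h; mean ± SD. Enalapril and procaine served as controls.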

[10] = test system: Salmonella typhimurium; test: Mutagenicity in Salmonella typhimurium TA98 assessed as revertant colonies/plate in presence of liver S9 fraction at 1000 ug/plate by Ames test (reference value: 25 +/- 3); format: toxicity; details: salmonella enterica subsp. enterica serovar typhimurium
[11] = test system: Salmonella typhimurium; test: Mutagenicity in Salmonella typhimurium TA100 assessed as revertant colonies/plate in presence of liver S9 fraction at 1000 ug/plate by Ames test (reference value: 129 +/- 3); format: toxicity; details: salmonella enterica subsp. enterica serovar typhimurium
[12] = test system: Salmonella typhimurium; test: Mutagenicity in Salmonella typhimurium TA100 assessed as revertant colonies/plate in absence of liver S9 fraction at 1000 ug/plate by Ames test (reference value: 125 +/- 9); format: toxicity; details: salmonella enterica subsp. enterica serovar typhimurium
[13] = test system: Hepatitis C virus subtype 1b; test: Inhibition of HCV genotype 1b NK5.1 NS5A in infected human Huh 7.5.1 cells assessed as reduction in viral RNA replication by measuring combination index in presence of NS5B inhibitor sofosbuvir at ED50 incubated for 3 days by luciferase reporter gene assay
Procedure, shortened: (§2)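 Huh 7.5.1 cells carrying the bicistronic genotype 1b replicon NK5.1-Gluc (secreted Gaussia luciferase) plated at 5 x 10⁴ cells/well. After 16 h they were exposed to inhibitor alone or mixed with sofosbuvir at a constant ratio, serially diluted, for 3 days. Luciferase was read and normalised to mock-treated cells. Combination index at ED50/75/90/95 was obtained by the Chou method.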

[14] = Metabolic stability in rat plasma assessed as compound remaining at 100 uM after 4 hrs incubation by LC-MS/MS analysis; format: ADME, cell-free; details: read-out: Stability; procedure, shortened: as §1
[15] = Cmax in rat at 10 mg/kg, po; format: ADME, organism-based; set-up: dose 10 mg/kg, route oral; details: in vivo
[16] = Half life in rat at 10 mg/kg, po; format: ADME, organism-based; details: in vivo
[17] = Oral bioavailability in rat at 10 mg/kg; format: ADME, organism-based; details: in vivo
[18] = Cmax in rat at 1 mg/kg, iv; format: ADME, organism-based; set-up: dose 1 mg/kg, route intravenous; details: in vivo
[19] = test system: Rattus norvegicus; test: Half life in rat at 1 mg/kg, iv; format: ADME, organism-based; details: in vivo
[20] = test system: Salmonella typhimurium; test: Mutagenicity in Salmonella typhimurium TA98 assessed as revertant colonies/plate in absence of liver S9 fraction at 1000 ug/plate by Ames test (reference value: 21 +/- 1); format: toxicity; details: salmonella enterica subsp. enterica serovar typhimurium
[21] = test system: Hepatitis C virus subtype 1b; test: Inhibition of HCV genotype 1b NK5.1 NS5A in infected human Huh 7.5.1 cells assessed as reduction in viral RNA replication by measuring combination index in presence of NS5B inhibitor sofosbuvir at ED75 incubated for 3 days by luciferase reporter gene assay; procedure, shortened: as §2
[22] = test system: Hepatitis C virus subtype 1b; test: Inhibition of HCV genotype 1b NK5.1 NS5A in infected human Huh 7.5.1 cells assessed as reduction in viral RNA replication by measuring combination index in presence of NS5B inhibitor sofosbuvir at ED90 incubated for 3 days by luciferase reporter gene assay; procedure, shortened: as §2
[23] = test system: Hepatitis C virus subtype 1b; test: Inhibition of HCV genotype 1b NK5.1 NS5A in infected human Huh 7.5.1 cells assessed as reduction in viral RNA replication by measuring combination index in presence of NS5B inhibitor sofosbuvir at ED95 incubated for 3 days by luciferase reporter gene assay; procedure, shortened: as §2
[24] = test system: Salmonella typhimurium; test: Mutagenicity in Salmonella typhimurium TA98 assessed as revertant colonies/plate in absence of liver S9 fraction at 1 ug/plate by Ames test (reference value: 21 +/- 1); format: toxicity; details: salmonella enterica subsp. enterica serovar typhimurium

hERG (KCNH2), sequence (Q12809 whole entry): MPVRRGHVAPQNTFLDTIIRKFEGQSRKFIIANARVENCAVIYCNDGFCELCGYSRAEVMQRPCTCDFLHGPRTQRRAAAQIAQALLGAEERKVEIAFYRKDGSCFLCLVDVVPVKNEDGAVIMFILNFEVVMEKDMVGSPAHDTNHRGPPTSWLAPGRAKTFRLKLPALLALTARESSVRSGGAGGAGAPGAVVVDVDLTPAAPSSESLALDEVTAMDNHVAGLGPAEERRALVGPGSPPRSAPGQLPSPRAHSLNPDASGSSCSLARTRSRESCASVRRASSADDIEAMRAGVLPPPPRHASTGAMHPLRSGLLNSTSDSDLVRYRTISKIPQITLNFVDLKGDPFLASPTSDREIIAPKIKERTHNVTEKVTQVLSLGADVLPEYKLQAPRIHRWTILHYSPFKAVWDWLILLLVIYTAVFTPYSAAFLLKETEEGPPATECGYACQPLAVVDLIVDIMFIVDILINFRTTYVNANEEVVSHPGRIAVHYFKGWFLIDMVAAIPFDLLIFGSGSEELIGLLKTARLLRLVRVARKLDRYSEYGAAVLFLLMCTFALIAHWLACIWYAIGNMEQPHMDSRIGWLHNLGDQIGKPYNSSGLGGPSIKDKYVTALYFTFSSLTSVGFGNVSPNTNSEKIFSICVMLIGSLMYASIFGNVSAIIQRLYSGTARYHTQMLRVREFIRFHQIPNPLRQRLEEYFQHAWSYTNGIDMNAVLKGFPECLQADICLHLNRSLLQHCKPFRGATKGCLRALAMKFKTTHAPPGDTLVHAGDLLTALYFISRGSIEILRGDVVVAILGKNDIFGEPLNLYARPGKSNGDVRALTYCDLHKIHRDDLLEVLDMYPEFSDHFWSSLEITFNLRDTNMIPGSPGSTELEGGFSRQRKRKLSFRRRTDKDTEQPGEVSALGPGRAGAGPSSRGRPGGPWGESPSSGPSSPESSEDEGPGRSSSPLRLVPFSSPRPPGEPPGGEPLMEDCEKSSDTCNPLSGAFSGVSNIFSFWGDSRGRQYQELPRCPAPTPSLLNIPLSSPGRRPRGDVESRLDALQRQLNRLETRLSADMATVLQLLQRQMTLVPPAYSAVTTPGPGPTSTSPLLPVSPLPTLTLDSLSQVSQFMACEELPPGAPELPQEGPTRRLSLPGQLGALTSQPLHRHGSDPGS

SMILES: COC(=O)N[C@@H](C(=O)N1CCC[C@H]1C(=O)Nc1cccc(OS(=O)(=O)Oc2cccc(NC(=O)[C@@H]3CCCN3C(=O)[C@H](NC(=O)OC)c3ccccc3)c2C)c1C)c1ccccc1
pEC50 [1]: 7.64
Activity [2]: > 30 µM

SMILES: COC(=O)N[C@@H](C(=O)N1CCC[C@H]1C(=O)Nc1ccc(S(=O)(=O)c2ccc(NC(=O)[C@@H]3CCCN3C(=O)[C@H](NC(=O)OC)c3ccccc3)cc2)cc1)c1ccccc1
pEC50 [1]: 7.44
Activity [2]: > 30 µM

SMILES: Nc1ccc(OS(=O)(=O)Oc2ccc(N)cc2)cc1
Activity [4]: 1
Activity [5]: 10
Activity [6]: 1
Activity [7]: 8

SMILES: COC(=O)N[C@H](C(=O)N1CCC[C@H]1C(=O)Nc1cccc(OS(=O)(=O)Oc2cccc(NC(=O)[C@@H]3CCCN3C(=O)[C@@H](NC(=O)OC)C(C)(C)C)c2)c1)C(C)(C)C
pEC50 [1]: 10.11
pEC50 [3]: 9.03
Activity [2]: > 30 µM

SMILES: CCN(CC)CCOC(=O)c1ccc(N)cc1 [PROCAINE]
remaining at 4 h, 100 µM [9]: 0.003%

SMILES: COC(=O)N[C@@H](C(=O)N1CCC[C@H]1C(=O)Nc1ccc(C)c(OS(=O)(=O)Oc2cc(NC(=O)[C@@H]3CCCN3C(=O)[C@H](NC(=O)OC)c3ccccc3)ccc2C)c1)c1ccccc1
pEC50 [1]: 9.96
pEC50 [3]: 8.65
Activity [2]: > 30 µM

SMILES: CCOC(=O)[C@H](CCc1ccccc1)N[C@@H](C)C(=O)N1CCC[C@H]1C(=O)O
remaining at 4 h, 100 µM [14]: 0.032%

SMILES: COC(=O)N[C@@H](C(=O)N1CCC[C@H]1C(=O)Nc1ccc(S(=O)(=O)c2ccc(NC(=O)[C@@H]3CCCN3C(=O)[C@H](NC(=O)OC)C(C)C)cc2)cc1)C(C)C
pEC50 [1]: < 4.00
Activity [2]: > 30 µM

SMILES: O=[N+]([O-])c1ccc2c(c1)Cc1ccccc1-2 [2-NITROFLUORENE]
Activity [24]: 183

SMILES: COC(=O)N[C@H](C(=O)N1CCC[C@H]1C(=O)Nc1ccc(S(=O)(=O)c2ccc(NC(=O)[C@@H]3CCCN3C(=O)[C@@H](NC(=O)OC)C(C)C)cc2)cc1)C(C)C
pEC50 [1]: < 4.00
Activity [2]: > 30 µM

SMILES: COC(=O)N[C@@H](C(=O)N1CCC[C@H]1C(=O)Nc1ccc(OS(=O)(=O)Oc2ccc(NC(=O)[C@@H]3CCCN3C(=O)[C@H](NC(=O)OC)C(C)C)cc2)cc1)C(C)C
pEC50 [1]: 6.24
Activity [2]: > 30 µM

The next lines start with results.

pEC50 [1]: 7.43
SMILES: COC(=O)N[C@H](C(=O)N1CCC[C@H]1c1ncc(-c2cccc(OS(=O)(=O)Oc3cccc(-c4cnc([C@@H]5CCCN5C(=O)[C@@H](NC(=O)OC)C(C)(C)C)[nH]4)c3)c2)[nH]1)C(C)(C)C
Activity [2]: > 30 µM

pEC50 [1]: 9.57
pEC50 [3]: 9.83
SMILES: COC(=O)N[C@@H](C(=O)N1CCC[C@H]1c1ncc(-c2ccc(OS(=O)(=O)Oc3ccc(-c4cnc([C@@H]5CCCN5C(=O)[C@H](NC(=O)OC)c5ccccc5)[nH]4)cc3)cc2)[nH]1)c1ccccc1
Activity [2]: > 30 µM

pEC50 [1]: 9.44
pEC50 [3]: 8.00
SMILES: COC(=O)N[C@@H](C(=O)N1CCC[C@H]1c1ncc(-c2cccc(OS(=O)(=O)Oc3cccc(-c4cnc([C@@H]5CCCN5C(=O)[C@H](NC(=O)OC)c5ccccc5)[nH]4)c3)c2)[nH]1)c1ccccc1
Activity [2]: > 30 µM

pEC50 [1]: 8.37
SMILES: COC(=O)N[C@H](C(=O)N1CCC[C@H]1c1ncc(-c2ccc(OS(=O)(=O)Oc3ccc(-c4cnc([C@@H]5CCCN5C(=O)[C@@H](NC(=O)OC)C(C)C)[nH]4)cc3)cc2)[nH]1)C(C)C
Activity [2]: > 30 µM

pEC50 [1]: 10.70
pEC50 [3]: 10.70
remaining at 4 h, 100 µM [9]: 86.3%
CI [13]: 0.872
remaining at 4 h, 100 µM [14]: 76.7%
Cmax [15]: 14 ng/mL
half-life [16]: 1.6 h
bioavailability [17]: 0.54%
Cmax [18]: 1960 ng/mL
t1/2 [19]: 0.51 h
CI [21]: 0.909
CI [22]: 0.949
CI [23]: 0.977
SMILES: COC(=O)N[C@@H](C(=O)N1CCC[C@H]1C(=O)Nc1cccc(OS(=O)(=O)Oc2cccc(NC(=O)[C@@H]3CCCN3C(=O)[C@H](NC(=O)OC)c3ccccc3)c2)c1)c1ccccc1
Activity [2]: > 30 µM
inhibition at 10 µM [8]: 2.73%
Activity [10]: 29
Activity [11]: 130
Activity [12]: 126
Activity [20]: 26

pEC50 [1]: 10.49
pEC50 [3]: 9.05
remaining at 4 h, 100 µM [9]: 92.6%
CI [13]: 0.98
remaining at 4 h, 100 µM [14]: 87.2%
Cmax [15]: 17 ng/mL
half-life [16]: 2.25 h
bioavailability [17]: 0.74%
Cmax [18]: 1680 ng/mL
t1/2 [19]: 0.92 h
CI [21]: 1.06
CI [22]: 1.16
CI [23]: 1.25
SMILES: COC(=O)N[C@H](C(=O)N1CCC[C@H]1c1ncc(-c2cccc(OS(=O)(=O)Oc3cccc(-c4cnc([C@@H]5CCCN5C(=O)[C@@H](NC(=O)OC)C(C)C)[nH]4)c3)c2)[nH]1)C(C)C
Activity [2]: > 30 µM
inhibition at 10 µM [8]: 18.7%
Activity [10]: 29
Activity [11]: 110
Activity [12]: 125
Activity [20]: 28

pEC50 [1]: 6.38
pEC50 [3]: 6.37
SMILES: COC(=O)N[C@@H](C(=O)N1CCC[C@H]1c1ncc(-c2ccc(OS(=O)(=O)Oc3ccc(-c4cnc([C@@H]5CCCN5C(=O)[C@H](NC(=O)OC)C(C)C)[nH]4)cc3)cc2)[nH]1)C(C)C
Activity [2]: > 30 µM

pEC50 [1]: 11.00
SMILES: COC(=O)N[C@@H](C(=O)N1CCC[C@H]1C(=O)Nc1ccc(OS(=O)(=O)Oc2ccc(NC(=O)[C@@H]3CCCN3C(=O)[C@H](NC(=O)OC)c3ccccc3)cc2)cc1)c1ccccc1
Activity [2]: > 30 µM
